Assay results taken from ChEMBL document CHEMBL1125611, “Synthesis and biological evaluation of a series of 1,1-dichloro-2,2,3-triarylcyclopropanes as pure antiestrogens” (1991).

Key:
Mus musculus [1] = organism: Mus musculus; test: Ability to antagonize uterine weight gain in immature mice, at a dose of 30 ug; Activity is expressed as anti-uterotrophic % reduction; type: functional; design: scale not given: the % may be the effect or the level left
In short: (§1)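 Immature (17-19 days, 8-10 g) female Swiss-Webster mice, groups of six. Daily sc injections in the nape for 3 consecutive days. Estradiol in sesame oil (0.1 µg/mL, 0.1 mL; total 0.03 µg) plus 0.05 mL test compound in isopropyl myristate, given at separate sites. Vehicle and estradiol-only controls. Uteri cleaned, blotted and weighed 24 h after the last dose. % reduction of the estradiol-induced weight gain.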

Mus musculus [2] = organism: Mus musculus; test: Ability to antagonize uterine weight gain in immature mice, at a dose of 150 ug; Activity is expressed as anti-uterotrophic % reduction; type: functional; design: scale not given: the % may be the effect or the level left; in short: as §1
[3] = target: T1, Estrogen receptor (Mus musculus) (UniProt O08537+P19785); test: Antagonism of estradiol induced uterine weight gain in immature mice at 10 ug; Activity is expressed as anti-uterotrophic % reduction; type: functional; design: scale not given: the % may be the effect or the level left; in short: as §1
[4] = target: T1, Estrogen receptor (Mus musculus); test: Antagonism of estradiol induced uterine weight gain in immature mice at 4 ug; Activity is expressed as anti-uterotrophic % reduction; type: functional; design: scale not given: the % may be the effect or the level left; in short: as §1
Mus musculus [5] = organism: Mus musculus; test: Ability to antagonize uterine weight gain in immature mice, at a dose of 750 ug; Activity is expressed as anti-uterotrophic % reduction; type: functional; design: scale not given: the % may be the effect or the level left; in short: as §1
[6] = target: Estrogen receptor (Homo sapiens) (UniProt Q92731+P03372); test: Antiproliferative activity against estrogen receptor positive MCF-7 human breast cancer cell line at 10e-9 M; type: functional, cell-based; settings: MCF7
In short: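 MCF-7 cells in phenol-red-free RPMI 1640 with 5% calf serum, 2 mM L-glutamine and antibiotics, 37 °C, 5% CO2. Plated at 7.5 × 10⁴ cells/well, then allowed to attach for 2 days. Compound in 11:9 PEG 400–EtOH (final vehicle 0.1%) added on alternate days. Viable cells counted on day 4 by trypan blue exclusion, triplicate. % inhibition versus vehicle control.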

[7] = target: T1, Estrogen receptor (Mus musculus); test: Antagonism of estradiol induced uterine weight gain in immature mice at 200 ug; Activity is expressed as anti-uterotrophic % reduction; type: functional; design: scale not given: the % may be the effect or the level left; in short: as §1
[8] = target: T1, Estrogen receptor (Mus musculus); test: Antagonism of estradiol induced uterine weight gain in immature mice at 400 ug; Activity is expressed as anti-uterotrophic % reduction; type: functional; design: scale not given: the % may be the effect or the level left; in short: as §1
[9] = target: T1, Estrogen receptor (Mus musculus); test: Antagonism of estradiol induced uterine weight gain in immature mice at 800 ug; Activity is expressed as anti-uterotrophic % reduction; type: functional; design: scale not given: the % may be the effect or the level left; in short: as §1
[10] = target: T1, Estrogen receptor (Mus musculus); test: Antagonism of estradiol induced uterine weight gain in immature mice at 150 ug.(p<0.01); type: functional; design: scale not given: the % may be the effect or the level left; in short: as §1
[11] = target: T1, Estrogen receptor (Mus musculus); test: Antagonism of estradiol induced uterine weight gain in immature mice at 750 ug; Activity is expressed as anti-uterotrophic % reduction; type: functional; design: scale not given: the % may be the effect or the level left; in short: as §1
[12] = target: T1, Estrogen receptor (Mus musculus); test: Antagonism of estradiol induced uterine weight gain in immature mice at 30 ug.; type: functional; design: scale not given: the % may be the effect or the level left; in short: as §1
[13] = target: Estrogen receptor (Rattus norvegicus) (UniProt P06211+Q62986); test: Relative binding affinity for estrogen receptor in rat uterine cytosol by displacement of [3H]-estradiol; settings: Uterus
In short: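 Uterine cytosol from immature Sprague-Dawley rats (17-19 days) primed with estradiol (0.53 µg sc daily ×3). Competitive displacement of [3H]estradiol, with free ligand removed by dextran-coated charcoal. Parallel incubations with 4 × 10⁻⁶ diethylstilbestrol define nonspecific binding, which is subtracted. RBA relative to estradiol = 100%, by Bliss method, duplicates.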

T1 sequence (O08537 whole entry, looked up): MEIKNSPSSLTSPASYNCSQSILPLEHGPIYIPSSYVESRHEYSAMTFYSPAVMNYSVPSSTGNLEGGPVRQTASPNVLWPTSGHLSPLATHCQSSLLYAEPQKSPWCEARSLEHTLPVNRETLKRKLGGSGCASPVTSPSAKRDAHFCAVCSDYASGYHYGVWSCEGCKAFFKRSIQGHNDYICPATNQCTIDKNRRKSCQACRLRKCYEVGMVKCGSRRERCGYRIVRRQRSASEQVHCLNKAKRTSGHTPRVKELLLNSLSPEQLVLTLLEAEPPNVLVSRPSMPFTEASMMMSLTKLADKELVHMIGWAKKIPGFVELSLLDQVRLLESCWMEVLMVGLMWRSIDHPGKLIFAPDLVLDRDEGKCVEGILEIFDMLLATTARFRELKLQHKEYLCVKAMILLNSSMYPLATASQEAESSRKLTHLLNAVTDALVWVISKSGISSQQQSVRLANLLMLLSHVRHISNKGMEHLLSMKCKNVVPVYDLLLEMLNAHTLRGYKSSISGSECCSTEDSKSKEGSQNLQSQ
T1 sequence (P19785 whole entry, looked up): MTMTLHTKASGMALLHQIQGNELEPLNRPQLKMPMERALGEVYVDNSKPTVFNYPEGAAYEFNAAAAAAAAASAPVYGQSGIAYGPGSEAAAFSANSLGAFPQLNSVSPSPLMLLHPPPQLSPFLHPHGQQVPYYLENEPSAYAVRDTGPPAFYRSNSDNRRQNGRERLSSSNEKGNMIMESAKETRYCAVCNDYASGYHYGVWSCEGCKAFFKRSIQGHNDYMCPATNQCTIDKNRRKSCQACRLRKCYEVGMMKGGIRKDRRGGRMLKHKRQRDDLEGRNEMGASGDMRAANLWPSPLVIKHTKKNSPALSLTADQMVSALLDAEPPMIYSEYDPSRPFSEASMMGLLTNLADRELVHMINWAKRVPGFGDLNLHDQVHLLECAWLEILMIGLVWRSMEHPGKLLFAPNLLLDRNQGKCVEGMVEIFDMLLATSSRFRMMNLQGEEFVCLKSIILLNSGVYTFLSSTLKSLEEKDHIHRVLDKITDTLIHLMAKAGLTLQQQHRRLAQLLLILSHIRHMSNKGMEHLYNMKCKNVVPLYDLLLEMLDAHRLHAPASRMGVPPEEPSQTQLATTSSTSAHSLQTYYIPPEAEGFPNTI

Structure (SMILES)	Activity (Mus musculus [1])	Activity (Mus musculus [2])	Activity (Mus musculus [5])	also measured
CN(C)CCOc1ccc(C2(c3ccccc3)C(c3ccccc3)C2(Cl)Cl)cc1 (configuration not stated)	37%	30%	18%	Activity [3]: 10%; Activity [4]: -6%; inhibition [6]: 12.4%
COc1ccc(C2C(Cl)=C(c3ccc(OCc4ccccc4)cc3)c3ccc(OC)cc32)cc1 (configuration not stated)	14%	4%	0%	–
ClC1(Cl)C(c2ccccc2)C1c1ccccc1 (configuration not stated)	–	–	–	Activity [7]: 28%; Activity [8]: 42%; Activity [9]: 58%
COc1ccc(C2(c3ccc(O)cc3)C(c3ccccc3)C2(Cl)Cl)cc1 (stereo in doubt; 6b)	15%	-7%	41%	–
COc1ccc(C2(c3ccc(OCc4ccccc4)cc3)C(c3ccccc3)C2(Cl)Cl)cc1 (configuration not stated)	37%	–	22%	Activity [10]: 47%; inhibition [6]: 31.3%
Oc1ccc(C2(c3ccccc3)C(c3ccccc3)C2(Cl)Cl)cc1 (configuration not stated)	23%	12%	25%	–
COc1ccc(C2C(Cl)(Cl)C2(c2ccc(O)cc2)c2ccc(OC)cc2)cc1 (configuration not stated)	19%	10%	26%	–
COc1ccc(C2(c3ccc(OCCN(C)C)cc3)C(c3ccccc3)C2(Cl)Cl)cc1 (configuration not stated)	33%	42%	53%	Activity [3]: 6%; Activity [4]: -10%
CCN(CC)CCOc1ccc(C(O)(Cc2ccc(OC)cc2)c2ccccc2)cc1 (configuration not stated)	1%	30%	–	Activity [11]: 82%
CC/C(=C(\c1ccccc1)c1ccc(OCCN(C)C)cc1)c1ccccc1 [TAMOXIFEN]	4%	0%	-12%	–
COc1ccc(C2=C(Cl)C(c3ccc(OC)cc3)c3cc(OC)ccc32)cc1 (configuration not stated)	27%	-6%	28%	–
COc1ccc(C2(c3ccccc3)C(c3ccccc3)C2(Cl)Cl)cc1 (configuration not stated)	22%	49%	33%	inhibition [6]: 6.1%
COc1ccc(C2(c3ccc(O)cc3)C(c3ccccc3)C2(Cl)Cl)cc1 (stereo in doubt; 6c)	28%	18%	22%	–
COc1ccc(C2C(Cl)(Cl)C2(c2ccc(OC)cc2)c2ccc(OCc3ccccc3)cc2)cc1 (configuration not stated)	–	49%	2%	Activity [12]: 15%; Activity [3]: 2%
ClC1(Cl)C(c2ccccc2)C1(c1ccccc1)c1ccccc1 (configuration not stated)	11%	3%	13%	RBA [13]: 0.1%
COc1ccc(C2C(Cl)=C(c3ccc(O)cc3)c3ccc(OC)cc32)cc1 (configuration not stated)	3%	14%	12%	–
